The results in this text go back to ChEMBL document CHEMBL4014355 (J Med Chem, 2017).

pIC50, pKi: −log10 of the molar value. Activity calls are given as the source filed them. The rule behind the calls is not given here.

In series [1] the target is Histone-lysine N-methyltransferase 2B (Homo sapiens) (UniProt Q9UMN6). The series is described as follows: Inhibition of MLL2 (unknown origin) H3K4 methyltransferase activity using biotinyl-H3 peptide (1 to 21 residues) and using [3H]-S adenosylmethionine as methyl donor up to 100 uM after 1 hr by scintillation counting.
Series [2] relates to MOLM-13. In words: Cytotoxicity against human MOLM13 cells harboring MLL-AF9 fusion protein assessed as cell growth inhibition after 4 days by WST8 assay. Format: functional, cell-based. To be noted: MOLM-13, 96 h. In outline: (§1)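 Cells (MOLM-13 with MLL-AF9, MV4-11 with MLL-AF4, HL-60 with no MLL fusion) seeded at 1 × 10^4 cells/well and exposed to a range of inhibitor concentrations for 4 days, with 0.2% DMSO final in the medium. Viability was read by WST-8 kit. Three independent experiments, each in triplicate.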
A general note: Tetrazolium assays rely on reduction of a dye to a coloured formazan, in cell work by metabolically active cells.

Series [3] relates to MOLM-13. The series is described as follows: Cytotoxicity against human MOLM13 cells harboring MLL-AF9 fusion protein assessed as cell growth inhibition at 0.38 uM after 4 days by WST8 assay. The class given is functional. To be noted: MOLM-13, 96 h, read-out: GI.
For series [4], the system named is MV4-11. The series is described as follows: Cytotoxicity against human MV4-11 cells harboring MLL-AF4 fusion protein assessed as cell growth inhibition at 0.69 uM after 4 days by WST8 assay. The class given is functional. To be noted: MV4-11, 96 h, read-out: GI.
Series [5] has as its target Histone-lysine N-methyltransferase 2D (Homo sapiens) (UniProt O14686). In words: Inhibition of MLL4 (unknown origin) H3K4 methyltransferase activity using biotinyl-H3 peptide (1 to 21 residues) and using [3H]-S adenosylmethionine as methyl donor up to 100 uM after 1 hr by scintillation counting.
Series [6] can be described thus: Half life in mouse microsomes. The class given is ADME, Microsome.
In series [7] the target is MLL1-ASH2L/RbBP5/WDR5/DPY30 (Homo sapiens, UniProt P61964). The series is described as follows: Inhibition of human N-terminal GST-tagged MLL1 (3735 to 3973 residues) interaction with human full length N-terminal 6xHis-tagged ASH2L/N-terminal 6xHis-tagged human full length RbBP5/human N-terminal 6xHis-tagged WDR5/human full length N-terminal 6xHis-tagged DPY30 assessed as decrease in H3K4me1-2 methylation preincubated for 30 mins followed by SAM/nucleosome mixture addition measured after 120 mins in absence of light by AlphaLISA assay. The class given is protein assay. In general terms: Alpha assays give light when donor and acceptor beads are brought close together.

For series [8], the target named is Histone-lysine N-methyltransferase SETD1B (Homo sapiens) (UniProt Q9UPS6). The series is described as follows: Inhibition of […] (unknown origin) H3K4 methyltransferase activity using biotinyl-H3 peptide (1 to 21 residues) and using [3H]-S adenosylmethionine as methyl donor up to 100 uM after 1 hr by scintillation counting.
Series [9] is described as follows: Selectivity ratio of IC50 for human HL60 cells lacking MLL translocation to IC50 for human MOLM13 cells harboring MLL-AF9 fusion protein.
Series [10] in a line: Half life in human microsomes. The class given is ADME, Microsome.
Series [11] is described as follows: Half life in rat microsomes. Format: ADME, Microsome.
In series [12] the test system is MOLM-13. The series is described as follows: Cytotoxicity against human MOLM13 cells harboring MLL-AF9 fusion protein assessed as cell growth inhibition at 0.10 uM after 7 days by WST8 assay. Format: functional. To be noted: MOLM-13, 168 h, read-out: GI.
For series [13], the system named is MV4-11. In words: Cytotoxicity against human MV4-11 cells harboring MLL-AF4 fusion protein assessed as cell growth inhibition after 7 days by WST8 assay. The class given is functional, cell-based. To be noted: MV4-11, 168 h. In outline:
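MV4-11 cells (MLL-AF4) plated at 5 × 10^4 cells/mL and treated with the compound. WST-8 viability was read on day 4. Then 10% of viable cells were moved to fresh medium with the same compound concentrations and cultured 3 more days. The day-7 read was also by WST-8.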

The subject of another series is HL-60. The series is described as follows: Cytotoxicity against human HL60 cells lacking MLL translocation assessed as cell growth inhibition after 4 days by WST8 assay. The class given is cell-based. To be noted: HL-60, 96 h. In outline:
as §1

The nature of series [14]: Selectivity ratio of IC50 for human HL60 cells lacking MLL translocation to IC50 for human MV4-11 cells harboring MLL-AF4 fusion protein.
Series [15] has as its system MV4-11. The series is described as follows: Cytotoxicity against human MV4-11 cells harboring MLL-AF4 fusion protein assessed as cell growth inhibition after 4 days by WST8 assay. Format: functional, cell-based. To be noted: MV4-11, 96 h. In outline: as §1
The target of series [16] is Histone-lysine N-methyltransferase SETD1A (Homo sapiens) (UniProt O15047). The series is described as follows: Inhibition of SET1a (unknown origin) H3K4 methyltransferase activity using biotinyl-H3 peptide (1 to 21 residues) and using [3H]-S adenosylmethionine as methyl donor up to 100 uM after 1 hr by scintillation counting.
Series [17] in a line: Stability of compound in cell culture media at 0.5 mM after 7 days by Waters ACQUITY UPLC analysis.
The nature of series [18]: Inhibition of 5-FAM tracer binding to WDR5 delta23 mutant (24 to 334 residues) (unknown origin) expressed in Escherichia coli Rosetta 2 (DE3) cells after 3 hrs by fluorescence polarization assay. Also on record: species or system Homo sapiens.
For series [19], the target named is Histone-lysine N-methyltransferase 2C (Homo sapiens) (UniProt Q8NEZ4). The series is described as follows: Inhibition of MLL3 (unknown origin) H3K4 methyltransferase activity using biotinyl-H3 peptide (1 to 21 residues) and using [3H]-S adenosylmethionine as methyl donor up to 100 uM after 1 hr by scintillation counting.
Series [20] deals with MV4-11. In words: Cytotoxicity against human MV4-11 cells harboring MLL-AF4 fusion protein assessed as cell growth inhibition at […] after 7 days by WST8 assay. Format: functional. To be noted: MV4-11, 168 h, read-out: GI.
Series [21] has as its system MOLM-13. The series is described as follows: Cytotoxicity against human MOLM13 cells harboring MLL-AF9 fusion protein assessed as cell growth inhibition after 7 days by WST8 assay. Format: functional, cell-based. To be noted: MOLM-13, 168 h. In outline: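 Long-term treatment of MOLM-13 plated at 5 × 10^4 cells/mL. Viability measured by WST-8 on day 4. Then 10% of viable cells were moved to fresh medium at the same compound concentration and cultured 3 more days, with viability read again on day 7.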

Histone-lysine N-methyltransferase 2C (Homo sapiens), sequence (Q8NEZ4 whole entry, the tested form may be a part): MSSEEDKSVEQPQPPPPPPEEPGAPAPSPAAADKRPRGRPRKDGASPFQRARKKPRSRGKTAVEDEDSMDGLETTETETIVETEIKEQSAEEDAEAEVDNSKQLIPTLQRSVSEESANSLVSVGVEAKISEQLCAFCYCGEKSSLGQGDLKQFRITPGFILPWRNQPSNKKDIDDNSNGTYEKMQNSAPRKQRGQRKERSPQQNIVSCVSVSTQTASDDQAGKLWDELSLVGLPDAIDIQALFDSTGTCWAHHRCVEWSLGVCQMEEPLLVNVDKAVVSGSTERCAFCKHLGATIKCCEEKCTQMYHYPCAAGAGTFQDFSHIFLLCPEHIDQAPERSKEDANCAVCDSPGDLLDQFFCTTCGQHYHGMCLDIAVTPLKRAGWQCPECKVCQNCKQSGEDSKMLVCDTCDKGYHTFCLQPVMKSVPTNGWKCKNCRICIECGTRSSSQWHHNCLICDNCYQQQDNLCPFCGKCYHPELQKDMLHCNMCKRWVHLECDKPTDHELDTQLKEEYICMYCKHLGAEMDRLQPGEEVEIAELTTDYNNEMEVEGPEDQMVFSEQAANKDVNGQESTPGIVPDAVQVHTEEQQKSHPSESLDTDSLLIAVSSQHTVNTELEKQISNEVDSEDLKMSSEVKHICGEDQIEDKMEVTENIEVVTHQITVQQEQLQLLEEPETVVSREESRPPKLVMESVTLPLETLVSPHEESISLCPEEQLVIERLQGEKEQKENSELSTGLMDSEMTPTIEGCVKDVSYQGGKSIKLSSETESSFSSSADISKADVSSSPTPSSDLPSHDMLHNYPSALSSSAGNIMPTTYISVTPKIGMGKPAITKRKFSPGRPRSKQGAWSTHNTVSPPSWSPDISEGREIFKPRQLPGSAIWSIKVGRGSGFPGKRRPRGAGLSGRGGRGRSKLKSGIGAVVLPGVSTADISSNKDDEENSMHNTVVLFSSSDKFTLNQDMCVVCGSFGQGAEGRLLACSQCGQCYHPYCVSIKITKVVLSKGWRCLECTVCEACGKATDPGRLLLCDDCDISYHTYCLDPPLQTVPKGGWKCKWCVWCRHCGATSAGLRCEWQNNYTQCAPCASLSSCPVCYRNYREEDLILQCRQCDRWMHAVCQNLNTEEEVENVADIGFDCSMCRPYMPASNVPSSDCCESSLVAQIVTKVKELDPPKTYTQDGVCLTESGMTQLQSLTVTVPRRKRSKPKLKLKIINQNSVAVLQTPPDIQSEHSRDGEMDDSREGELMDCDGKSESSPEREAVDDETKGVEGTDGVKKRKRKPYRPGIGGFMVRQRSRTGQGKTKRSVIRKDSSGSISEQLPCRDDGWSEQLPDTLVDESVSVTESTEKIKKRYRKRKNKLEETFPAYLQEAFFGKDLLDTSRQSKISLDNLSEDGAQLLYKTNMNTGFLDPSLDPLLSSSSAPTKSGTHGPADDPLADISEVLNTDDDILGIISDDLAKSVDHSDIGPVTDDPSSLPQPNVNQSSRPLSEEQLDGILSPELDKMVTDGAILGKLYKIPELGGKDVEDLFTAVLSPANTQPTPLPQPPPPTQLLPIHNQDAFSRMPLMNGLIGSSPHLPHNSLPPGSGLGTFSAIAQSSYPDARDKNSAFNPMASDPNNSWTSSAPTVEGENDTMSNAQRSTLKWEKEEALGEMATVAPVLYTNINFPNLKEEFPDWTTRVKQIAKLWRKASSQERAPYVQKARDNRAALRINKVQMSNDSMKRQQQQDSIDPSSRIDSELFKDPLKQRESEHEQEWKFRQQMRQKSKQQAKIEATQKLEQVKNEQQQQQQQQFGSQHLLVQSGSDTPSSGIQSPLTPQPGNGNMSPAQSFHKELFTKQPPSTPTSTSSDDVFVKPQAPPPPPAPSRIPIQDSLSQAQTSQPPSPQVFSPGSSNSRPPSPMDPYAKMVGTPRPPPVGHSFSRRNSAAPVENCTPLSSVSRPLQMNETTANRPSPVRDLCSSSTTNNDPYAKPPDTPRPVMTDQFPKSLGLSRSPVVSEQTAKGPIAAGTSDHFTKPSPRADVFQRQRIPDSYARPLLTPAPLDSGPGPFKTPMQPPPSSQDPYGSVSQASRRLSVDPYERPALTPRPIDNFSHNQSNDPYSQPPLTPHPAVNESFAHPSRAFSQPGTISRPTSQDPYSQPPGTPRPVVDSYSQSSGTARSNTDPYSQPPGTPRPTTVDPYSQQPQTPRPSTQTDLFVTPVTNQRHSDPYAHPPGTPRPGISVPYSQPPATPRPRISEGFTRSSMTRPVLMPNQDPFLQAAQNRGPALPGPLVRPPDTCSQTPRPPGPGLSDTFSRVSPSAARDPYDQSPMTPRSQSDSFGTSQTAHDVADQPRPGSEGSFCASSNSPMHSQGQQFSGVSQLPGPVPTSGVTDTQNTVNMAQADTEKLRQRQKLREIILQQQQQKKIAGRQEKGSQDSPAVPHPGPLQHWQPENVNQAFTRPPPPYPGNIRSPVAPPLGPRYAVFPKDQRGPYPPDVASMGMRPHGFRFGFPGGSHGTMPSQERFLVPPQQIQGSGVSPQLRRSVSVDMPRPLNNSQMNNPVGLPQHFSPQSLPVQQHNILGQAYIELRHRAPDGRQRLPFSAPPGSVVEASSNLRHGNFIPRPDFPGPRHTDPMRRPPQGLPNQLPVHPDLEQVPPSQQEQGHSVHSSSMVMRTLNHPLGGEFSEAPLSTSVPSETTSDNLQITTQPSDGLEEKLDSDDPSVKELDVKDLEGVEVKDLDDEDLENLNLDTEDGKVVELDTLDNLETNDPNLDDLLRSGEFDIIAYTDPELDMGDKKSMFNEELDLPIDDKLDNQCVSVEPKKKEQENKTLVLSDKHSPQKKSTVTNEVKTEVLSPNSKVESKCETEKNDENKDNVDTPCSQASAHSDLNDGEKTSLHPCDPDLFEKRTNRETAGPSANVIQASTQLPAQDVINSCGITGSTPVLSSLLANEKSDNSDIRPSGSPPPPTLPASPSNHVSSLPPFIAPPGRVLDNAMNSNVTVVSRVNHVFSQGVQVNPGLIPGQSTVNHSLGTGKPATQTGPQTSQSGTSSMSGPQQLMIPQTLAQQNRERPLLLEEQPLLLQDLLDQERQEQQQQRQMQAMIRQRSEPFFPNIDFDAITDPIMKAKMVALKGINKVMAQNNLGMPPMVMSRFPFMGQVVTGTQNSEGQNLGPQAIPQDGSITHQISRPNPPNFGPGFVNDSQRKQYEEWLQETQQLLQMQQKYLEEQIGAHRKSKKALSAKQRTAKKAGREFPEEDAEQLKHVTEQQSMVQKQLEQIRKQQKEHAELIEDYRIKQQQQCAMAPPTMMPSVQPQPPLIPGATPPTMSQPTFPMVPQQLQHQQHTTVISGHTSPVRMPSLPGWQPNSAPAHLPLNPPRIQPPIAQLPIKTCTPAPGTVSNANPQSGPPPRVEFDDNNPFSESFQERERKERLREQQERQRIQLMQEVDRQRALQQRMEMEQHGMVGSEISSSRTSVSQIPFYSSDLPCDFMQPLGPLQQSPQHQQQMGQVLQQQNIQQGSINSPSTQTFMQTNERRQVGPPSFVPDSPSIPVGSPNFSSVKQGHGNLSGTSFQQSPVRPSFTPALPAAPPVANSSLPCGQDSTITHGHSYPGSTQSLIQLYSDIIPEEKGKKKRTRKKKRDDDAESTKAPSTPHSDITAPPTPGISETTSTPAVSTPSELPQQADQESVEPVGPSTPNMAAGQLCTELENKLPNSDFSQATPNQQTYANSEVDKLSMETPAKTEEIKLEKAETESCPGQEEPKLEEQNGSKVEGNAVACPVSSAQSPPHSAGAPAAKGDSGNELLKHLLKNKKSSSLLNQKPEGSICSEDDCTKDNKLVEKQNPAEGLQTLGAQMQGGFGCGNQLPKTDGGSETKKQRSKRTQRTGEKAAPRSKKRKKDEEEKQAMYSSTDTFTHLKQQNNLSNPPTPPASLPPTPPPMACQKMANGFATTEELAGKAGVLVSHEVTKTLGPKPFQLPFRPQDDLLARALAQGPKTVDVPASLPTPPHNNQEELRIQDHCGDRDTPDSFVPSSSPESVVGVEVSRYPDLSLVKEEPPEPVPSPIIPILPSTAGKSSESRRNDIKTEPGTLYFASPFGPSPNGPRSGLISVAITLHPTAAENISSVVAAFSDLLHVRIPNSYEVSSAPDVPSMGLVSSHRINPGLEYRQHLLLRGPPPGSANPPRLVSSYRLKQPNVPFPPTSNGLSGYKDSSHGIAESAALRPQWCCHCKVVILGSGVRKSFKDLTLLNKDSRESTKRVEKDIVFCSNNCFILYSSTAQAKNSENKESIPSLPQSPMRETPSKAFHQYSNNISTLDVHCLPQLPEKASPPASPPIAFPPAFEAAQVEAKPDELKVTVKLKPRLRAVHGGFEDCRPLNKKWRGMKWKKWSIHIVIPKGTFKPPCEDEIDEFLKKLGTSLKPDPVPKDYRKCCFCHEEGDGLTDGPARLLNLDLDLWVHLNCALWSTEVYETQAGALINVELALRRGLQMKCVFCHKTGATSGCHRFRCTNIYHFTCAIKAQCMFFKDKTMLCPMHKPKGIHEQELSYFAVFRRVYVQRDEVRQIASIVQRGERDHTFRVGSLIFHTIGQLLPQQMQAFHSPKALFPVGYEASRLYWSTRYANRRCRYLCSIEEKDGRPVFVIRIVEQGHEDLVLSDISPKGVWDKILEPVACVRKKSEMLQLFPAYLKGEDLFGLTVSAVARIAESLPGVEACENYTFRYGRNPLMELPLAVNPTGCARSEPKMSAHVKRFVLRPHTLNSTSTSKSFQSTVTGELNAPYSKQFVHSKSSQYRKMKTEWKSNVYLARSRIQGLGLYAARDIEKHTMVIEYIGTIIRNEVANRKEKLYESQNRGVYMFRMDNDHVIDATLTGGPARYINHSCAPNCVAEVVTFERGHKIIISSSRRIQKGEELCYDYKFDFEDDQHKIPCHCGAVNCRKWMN

With `CC[C@@H]1NC(=O)[C@H](CCCNC(=N)NC)NC(=O)[C@](C)(NC(=O)C(C)C)CCNC(=O)[C@@H](c2ccccc2)NC1=O.O=C(O)C(F)(F)F`, the inhibition entry in [1], in [5], in [8], in series [16] and in series [19] was “inactive” throughout. Further, the pIC50 (commonly the negative decadic logarithm of the IC50, by convention in mol/L) is 6.68 in the series with MOLM-13 [2]; 7.90 in series [7]; 6.54 with MV4-11 [13]; 5.07 with HL-60; 6.60 in the series on MV4-11 [15]; 9.05 in series [18]. Moreover, the pIC50 with MOLM-13 [21] was 7.00. In addition, in the series with MOLM-13 [3], the inhibition of growth at 0.38 µM was determined as 75%. Also, the inhibition of growth at 0.69 µM with MV4-11 [4] was determined as 75%. In addition, the half-life in [6], in series [10] and in [11] was over 1 h throughout. The “Ratio IC50” value in series [9] and in series [14] was over 30 each time. Moreover, in the series with MOLM-13 [12], the inhibition of growth at 0.1 µM is over 95%. Further, the Stability result in series [17] was “Stable”. Also, the pKi (as a rule, −log10 of the Ki, conventionally taken in molar units) in series [18] is over 9.00. The inhibition of growth at […] with MV4-11 [20] is over 95%.
